In ChEMBL document CHEMBL1144404, “Aminoimidazolylmethyluracil analogues as potent inhibitors of thymidine phosphorylase and their bioreductive nitroimidazolyl prodrugs” (J Med Chem, 2005) one finds Ratio and k cat data, which are given here for 2 compounds.

The target in experiment [1] is T1, Thymidine phosphorylase (Homo sapiens) (UniProt P19971).
T1 sequence (whole entry): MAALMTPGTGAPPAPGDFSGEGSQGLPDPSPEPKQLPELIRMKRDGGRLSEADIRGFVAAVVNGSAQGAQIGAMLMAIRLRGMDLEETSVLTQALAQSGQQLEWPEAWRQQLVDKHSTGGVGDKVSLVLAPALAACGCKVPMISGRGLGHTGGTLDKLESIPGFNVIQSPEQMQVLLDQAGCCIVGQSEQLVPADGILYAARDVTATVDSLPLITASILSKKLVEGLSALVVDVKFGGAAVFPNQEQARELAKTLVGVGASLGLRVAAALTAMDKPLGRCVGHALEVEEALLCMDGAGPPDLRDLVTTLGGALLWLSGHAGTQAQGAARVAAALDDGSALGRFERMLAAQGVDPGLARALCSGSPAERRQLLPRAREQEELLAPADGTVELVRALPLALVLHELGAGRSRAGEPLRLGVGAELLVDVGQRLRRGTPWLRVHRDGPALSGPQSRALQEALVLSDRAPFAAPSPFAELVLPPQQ
The experiment in a line: Ratio of Kcat to Km against human thymidine phosphorylase. The essentials: (§1)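 Recombinant human TP expressed in V79 Chinese hamster cells, 0.065 absorbance unit per assay. Continuous spectrophotometric assay at 355 nm, 25 °C, 0.1 M phosphate buffer pH 7.4, 0.2 mL total volume, with 5-nitro-2'-deoxyuridine as substrate; kinetic constants from initial rates.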

Experiment [2] deals with Thymidine phosphorylase (Escherichia coli K-12) (UniProt P07650). The experiment in a line: Ratio of Kcat to Km for Escherichia coli thymidine phosphorylase. A digest of the protocol:
(§2)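 Continuous UV assay at 355 nm and 25 °C in 0.2 mL of 0.1 M potassium phosphate pH 7.4, using recombinant E. coli TP (ca. 0.00883 units per assay) added to start the reaction. Substrate is thymidine or 5-nitro-2'-deoxyuridine; phosphorolysis to 5-nitrouracil followed (εM 13300 M-1 cm-1 for substrate).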

For experiment [3] the target is unchanged. Description: Catalytic constant against Escherichia coli thymidine phosphorylase. The essentials: as §2
In experiment [4] the target is T1, Thymidine phosphorylase (Homo sapiens). The experiment in a line: Catalytic constant against human thymidine phosphorylase. The essentials: as §1

Sequence of Thymidine phosphorylase (Escherichia coli K-12) (P07650 whole entry, looked up): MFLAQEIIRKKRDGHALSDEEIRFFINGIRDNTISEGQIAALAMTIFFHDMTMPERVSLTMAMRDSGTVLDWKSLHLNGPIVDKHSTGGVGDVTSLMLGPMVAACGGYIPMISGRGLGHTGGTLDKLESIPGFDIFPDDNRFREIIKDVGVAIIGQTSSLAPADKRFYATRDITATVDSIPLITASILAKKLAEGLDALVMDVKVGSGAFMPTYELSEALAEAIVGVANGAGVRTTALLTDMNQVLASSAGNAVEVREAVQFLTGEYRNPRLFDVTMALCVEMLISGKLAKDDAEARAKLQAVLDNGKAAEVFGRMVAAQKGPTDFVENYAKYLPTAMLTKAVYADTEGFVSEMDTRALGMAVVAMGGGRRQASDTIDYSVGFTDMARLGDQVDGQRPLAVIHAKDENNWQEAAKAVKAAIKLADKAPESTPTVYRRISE

Regarding `O=c1[nH]c(=O)n([C@H]2C[C@H](O)[C@@H](CO)O2)cc1[N+](=O)[O-]`, the Ratio came to 18000 M⁻¹ s⁻¹ in experiment [1] and 87000 M⁻¹ s⁻¹ in experiment [2]. Also, the k cat in experiment [3] was 20 s⁻¹; in experiment [4], 2.88 s⁻¹.

`Cc1cn([C@H]2C[C@H](O)[C@@H](CO)O2)c(=O)[nH]c1=O`: in experiment [2], the Ratio was determined as 7.4e+06 M⁻¹ s⁻¹. In experiment [3], this compound gave a k cat of 1770 s⁻¹.
